# This is a sample that favours compounds with a hit; in the whole collection about 1.6% have one here.
# GSTO1 inh – inhibitors of recombinant GSTO1, primary screen, counter-screen for RBBP9 inhibitor project, biochemical, fluorescence polarization; Glutathione S-transferase omega-1 (Homo sapiens), P78417; activity-based probe fluorescence polarization; inhibition, % at 5.96 µM; 300,000 compounds, 1.1% hits;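 active means inhibition above the campaign mean inhibition plus 3 SD, cut at about 35% in these data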
# HKDC1 inh – HKDC1 hexokinase inhibitors, primary screen, biochemical, fluorescence, uHTS; recombinant HKDC1, G6PDH/diaphorase resazurin coupled fluorescence; inhibition, % at 20 µM; 340,000 compounds, 0.16% hits; Q2TB90;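 active means inhibition above about 35% when tested at 20 µM, limit read from the data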
#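 System: Recombinant HKDC1 hexokinase | Amount: HKDC1 at 5 µg/mL | Reagent: Glucose with 1 mM ATP | Doses: Single 20 µM dose | Incubation: Reaction time 90 min, room temperature, protected from light | Signal: Coupled resazurin fluorescence, excitation 525 nm, emission 613 nm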
# TDP2 absorb – human TDP2 enzyme inhibitors, primary screen, biochemical, epi absorbance, recombinant enzyme. Tyrosyl-DNA phosphodiesterase 2 (Homo sapiens), O95551. T5PNP hydrolysis, p-nitrophenol absorbance 415 nm. inhibition, % at 12.8 µM. 370,000 compounds, 0.34% hits. AID 720702, 2013;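 active means inhibition above the mean of all tested compounds plus 3 SD, set per campaign, cut at about 25% in these data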
#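 Assay system: Recombinant human TDP2 | Quantity: 120 nM TDP2 per well | Incubation: 2 h at 37 °C | Signal: Epi absorbance | Evaluation: Percent inhibition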
# UCH37 DUB inh – inhibitors of human UCH37 deubiquitinase, primary screen, biochemical, Ub-AMC cleavage, fluorescence | Ubiquitin carboxyl-terminal hydrolase isozyme L5 (Homo sapiens), Q9Y5K5 | purified proteasome/UCH37 | inhibition, % (no concentration beside the values) | 330,000 compounds, 0.33% hits;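 active means mean inhibition over replicate wells above about 20%, limit read from the data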
#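 System: Proteasome-associated human UCH37 deubiquitinase; Input: 0.15 nM proteasome in added enzyme buffer; Also added: Ub-AMC substrate from 1 µM stock; Incubation: 30 min compound-proteasome preincubation then 25 min substrate reaction, room temperature; Detection: fluorescence, ex 355 nm, em 460 nm; Read-out: % inhibition of Ub-AMC cleavage fluorescence; Benchmarks: no-proteasome and no-compound wells.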
# PAD4 FP inh – human PAD4 inhibitors, primary screen, biochemical, fluorescence polarization, 1536-well format | inhibition, % at 6.36 µM | recombinant PAD4, RCA probe fluorescence polarization | 330,000 compounds, 0.41% hits | Protein-arginine deiminase type-4 (Homo sapiens), Q9UM07;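 active means percent inhibition above a cutoff equal to the mean of all tested compounds plus 3 SD, cut at about 15% in these data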
# CTSL1 counter – Fasciola hepatica cathepsin L1 inhibitors, primary screen, counter-screen for PFM18AAP inhibitor project, biochemical, QFRET, fluorogenic peptide substrate; recombinant F. hepatica cathepsin L1, Z-Leu-Arg-MCA fluorescence; inhibition, % at 5.96 µM; 300,000 compounds, 0.49% hits; AID 1906, 2009;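 active means inhibition above the mean of all tested compounds plus 3 SD, set per screening campaign, cut at about 17% in these data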
# PAD4 FP conf – human PAD4 inhibitors, confirmation, biochemical, fluorescence polarization; inhibition, % at 6.36 µM; shares compounds with PAD4 FP inh; recombinant PAD4, RCA probe fluorescence polarization; 1,200 compounds, 28% hits; AID 488796, 2010;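 active means mean inhibition across replicates above the hit cutoff set by the earlier primary screen, cut at about 15% in these data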;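 further: inhibitors block active-site labeling by the probe so polarization falls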
# HKDC1 act conf2 – HKDC1 hexokinase activators, confirmation, biochemical, single concentration | shares compounds with HKDC1 inh | 740 compounds, 14% hits | recombinant HKDC1, G6PDH/diaphorase resazurin fluorescence; hits give low values | inhibition, % at 20 µM;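 active means inhibition at or below a set negative limit, negative inhibition meaning the enzyme was activated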
# UCH37 reconfirm – retest of human UCH37 deubiquitinase inhibitors, confirmation, biochemical, Ub-AMC cleavage rate, fluorescence. shares compounds with UCH37 DUB inh. Proteasome-bound UCH37. inhibition, % at 20 µM. 480 compounds, 27% hits. AID 624100, 2012;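 active means average inhibition over replicates above about 50%, so the earlier screening hit is confirmed, limit read from the data; inactive means the rest, counted as false positives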;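 further: based on cleavage rate fitted by regression over a 30 min kinetic read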
# TDP2 confirm – human TDP2 enzyme inhibitors, retest, confirmation, biochemical, epi absorbance, recombinant enzyme; AID 743263, 2014; absorbance read-out; inhibition, % at 12.8 µM; shares compounds with TDP2 absorb; 1,100 compounds, 22% hits; in the data active means inhibition above about 25%
# Hits are given with their value; – = inactive; · = no result given.
SMILES,GSTO1 inh,HKDC1 inh,TDP2 absorb,UCH37 DUB inh,PAD4 FP inh,CTSL1 counter,PAD4 FP conf,TDP2 confirm,others
CC1CCCC(NC(=O)COC(=O)c2ccc([N+](=O)[O-])s2)C1C (centres undefined),·,–,32,78,15,·,–,37,UCH37 reconfirm=85
Cc1sc(-c2ccccn2)nc1OC(=O)c1ccc(F)cc1F,–,–,–,–,–,–,·,·,HKDC1 act conf2=–
O=C(NN=Cc1ccc(F)c(F)c1)c1cc2c(s1)-c1ccccc1CC2,·,·,·,–,·,·,·,·,
COc1ccc(C2=NN(c3ccccc3)C(=O)/C2=C\c2ccc(O)c(OC)c2)cc1,54,–,46,–,67,–,–,–,
Cc1ccc(S(=O)(=O)/N=C2\C=C(Nc3ccc(O)cc3)C(=O)c3ccccc32)cc1,·,–,·,48,55,·,54,·,UCH37 reconfirm=–
CCC(COC)Oc1cc(NCc2ccccc2)c2ncn(C(C)C)c2c1 (centres undefined),·,–,61,–,24,·,–,35,
COC(=O)C1C(O)=C(C=Nc2ccc(N)cc2)C(=O)CC1(C)C (centres undefined),–,–,54,–,47,–,–,–,
Cc1ccccc1C(=O)Nc1ccc(C(=O)NN=Cc2ccccn2)cc1,·,·,·,–,·,·,·,·,
COc1ccc(-c2cc(=O)n(CCC#N)[nH]2)cc1,36,–,92,–,70,–,–,–,
CCCN(Cc1cc2ccccc2[nH]c1=O)C(=O)c1cccc([N+](=O)[O-])c1,–,–,–,–,–,–,·,·,
COc1cc(C(=O)c2nccc3cc(OC)c(OC)cc23)c([N+](=O)[O-])cc1OC,55,–,49,–,40,42,–,35,
CC1=NN(c2ccc(Cl)c(C(=O)O)c2)C(=O)C1,72,–,44,–,36,–,–,–,
CC(=NNc1ccc([N+](=O)[O-])cc1[N+](=O)[O-])c1cccnc1,·,·,·,–,·,·,·,·,
ON=Cc1cn(-c2ccc(Cl)cc2)nn1,·,·,·,–,·,·,·,·,
COc1cc(C=NNS(=O)(=O)c2ccc(C)c([N+](=O)[O-])c2)cc([N+](=O)[O-])c1O,·,·,·,–,·,·,·,·,
O=C(O)c1ccc(S(=O)(=O)c2ccc3c(c2)C(=O)N(c2ccc(O)cc2)C3=O)cc1,–,–,38,–,62,–,–,–,
CCOC(=O)C(Nc1ccc2ccccc2c1)C(=O)OCC,–,–,–,–,21,–,–,·,
CC(C)(C)C(=O)ON=C1CCS(=O)(=O)c2sccc21,·,·,·,–,·,·,·,·,
CCc1nnc(N/N=C/c2ccc(-c3ccc([N+](=O)[O-])cc3)o2)n1N,–,–,68,·,25,–,–,–,
Cc1nnc(N/N=C\c2ccc(-c3ccccc3[N+](=O)[O-])o2)n1N,36,–,78,·,35,–,–,–,
O=C1S/C(=C\c2ccc(N3CCOCC3)o2)C(=O)N1Cc1c(F)cccc1Cl,–,–,–,–,–,–,·,·,
CCOc1cc(N2CCOCC2)c(OCC)cc1NC(=O)CSc1ncccc1C(=O)O,·,–,30,–,39,·,–,–,
O=C(CCc1ccc(O)c(O)c1)NN=Cc1ccc2c(c1)OCO2,·,·,·,–,·,·,·,·,

# Source: PubChem BioAssay (several laboratories)
